Data set [1] is described as follows: Antiproliferative activity in human UACC62 cells assessed as cell growth inhibition after 48 hrs by SRB assay. In kind it is functional. The settings on record: UACC-62, 48 h. A digest of the protocol: (§1)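 NCI-60 screen: cells exposed to compound at 100, 10, 1, 0.1 and 0.01 μM for 48 h, then sulforhodamine B staining. Optical density ratio to control plotted as percent growth versus log10 concentration; GI50 interpolated between points above and below 50% growth.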
On the technique in general: The SRB assay estimates cell density from bound dye.

Data set [2] is described as follows: Antiproliferative activity in human HOP62 cells assessed as cell growth inhibition after 48 hrs by SRB assay. In kind it is functional. To be noted: HOP-62, 48 h. A digest of the protocol:
as §1

The nature of data set [3]: Antiproliferative activity in human […] cells assessed as cell growth inhibition after 48 hrs by SRB assay. It is filed as functional. A digest of the protocol: as §1
Data set [4] is described as follows: Antiproliferative activity in human SF539 cells assessed as cell growth inhibition after 48 hrs by SRB assay. In kind it is functional. The settings on record: SF-539, 48 h. Summed up:
as §1

The test system of the next data set is SN12C. In words: Antiproliferative activity in human SN12C cells assessed as cell growth inhibition after 48 hrs by SRB assay. In kind it is functional. Summed up:
as §1

A further data set deals with MCF7. In words: Antiproliferative activity in human MCF7 cells assessed as cell growth inhibition after 48 hrs by SRB assay. It is filed as functional. To be noted: MCF7, 48 h. A digest of the protocol:
as §1

Data set [5] in a line: Antiproliferative activity in human HCT116 cells assessed as cell growth inhibition after 48 hrs by SRB assay. In kind it is functional. The settings on record: HCT-116, 48 h. Summed up:
as §1

The nature of data set [6]: Antiproliferative activity in human DU145 cells assessed as cell growth inhibition after 48 hrs by SRB assay. It is filed as functional. To be noted: DU-145, 48 h. A digest of the protocol:
as §1

For data set [7], the target named is T1, DNA topoisomerase 1 (Homo sapiens) (UniProt P11387).
T1 sequence (whole entry): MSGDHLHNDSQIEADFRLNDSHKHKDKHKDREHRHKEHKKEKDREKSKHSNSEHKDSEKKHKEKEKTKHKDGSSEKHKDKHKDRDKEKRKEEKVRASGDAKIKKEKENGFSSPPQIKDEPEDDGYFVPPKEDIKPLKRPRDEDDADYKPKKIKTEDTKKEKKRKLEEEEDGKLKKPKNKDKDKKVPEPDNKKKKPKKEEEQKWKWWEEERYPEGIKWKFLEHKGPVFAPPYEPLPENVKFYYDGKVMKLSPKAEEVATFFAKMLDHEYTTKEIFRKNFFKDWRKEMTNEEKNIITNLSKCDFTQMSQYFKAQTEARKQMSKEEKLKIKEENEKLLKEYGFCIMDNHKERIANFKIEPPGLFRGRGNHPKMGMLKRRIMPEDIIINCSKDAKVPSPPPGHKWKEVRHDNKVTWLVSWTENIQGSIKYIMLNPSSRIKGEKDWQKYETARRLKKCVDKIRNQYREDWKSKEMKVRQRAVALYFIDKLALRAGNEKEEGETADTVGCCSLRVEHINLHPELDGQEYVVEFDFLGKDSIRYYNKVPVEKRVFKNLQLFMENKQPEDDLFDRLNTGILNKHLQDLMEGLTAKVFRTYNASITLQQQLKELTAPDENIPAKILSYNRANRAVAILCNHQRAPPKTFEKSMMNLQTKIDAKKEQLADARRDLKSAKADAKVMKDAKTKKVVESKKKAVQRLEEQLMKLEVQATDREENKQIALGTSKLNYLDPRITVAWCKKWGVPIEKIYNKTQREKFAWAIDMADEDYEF
In words: Inhibition of human recombinant Top1 expressed in baculovirus using [32P]-3-end labeled 117 bp DNA oligonucleotide as substrate assessed as enzyme mediated DNA cleavage at 0.1 to 100 uM after 20 mins by SDS-PAGE analysis relative to camptothecin. The arrangement: scale not given: the % may be the effect or the level left. Summed up:
(§2)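 Baculovirus-purified human recombinant Top1 with ~2 nM 117-bp oligonucleotide, 3'-end labeled by Klenow fill-in with [α-32P]dGTP. Stopped with 0.5% SDS and formamide dye; 20% denaturing PAGE, phosphoimager.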

Data set [8] deals with Plasma. As to the kind of experiment: Drug metabolism in rat plasma assessed as compound 9 formation at 5 uM after 15 mins by LC-MS/MS analysis. In kind it is ADME, cell-free. The settings on record: 0.25 h. A digest of the protocol:
(§3)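 Rat plasma at 37 °C with compound at 5 μM, duplicate runs alongside enalapril and warfarin controls. Aliquots taken at 0, 1, 3, 5 and 15 min into three volumes ice-cold methanol with propranolol internal standard, held ≥10 min at -20 °C, centrifuged. Parent quantified by LC-MS/MS in positive ion mode, expressed as % of time-zero concentration.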

A short description of data set [9]: Half life in rat plasma at 5 uM by LC-MS/MS analysis. It is filed as ADME, cell-free. Summed up:
as §3

The target in data set [10] is T1, DNA topoisomerase 1 (Homo sapiens). In words: Inhibition of human recombinant Top1 expressed in baculovirus using [32P]-3-end labeled 117 bp DNA oligonucleotide as substrate assessed as enzyme mediated DNA cleavage after 20 mins by SDS-PAGE analysis relative to camptothecin. Also on record: concentration or dose not given beside the values. Summed up: as §2
Data set [11] relates to Plasma. As to the kind of experiment: Drug uptake in rat plasma treated with of 2-Methoxy-6-(3-morpholinopropyl)-5,12-dioxo-6,12-dihydro 5H-[1,3]dioxolo[4,5:5,6]indeno[1,2-c]isoquinolin-3-yl Acetate after 15 mins by LC-MS/MS analysis. In kind it is ADME, cell-free. To be noted: 0.25 h. A digest of the protocol: as §3
The nature of data set [12]: Drug uptake in RPMI1640 medium treated with2-Methoxy-6-(3-morpholinopropyl)-5,12-dioxo-6,12-dihydro-5H-[1,3]dioxolo[4,5:5,6]indeno[1,2-c]isoquinolin-3-yl Methyl Succinate by at 10 uM after 99 hrs by LC-MS analysis. It is filed as physicochemical. A digest of the protocol:
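Compound (10 μM) incubated in cell-free RPMI 1640 medium at 37 °C for 99 h. Aliquot filtered and analysed by LC-MS, diode-array detection at 280 nm, flow 0.75 mL/min, for conversion to parent phenol.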

Active and inactive are the calls of the source.

Turning to `COc1cc2c3c(n(CCCN4CCOCC4)c(=O)c2cc1OS(=O)(=O)O)-c1cc2c(cc1C3=O)OCO2`, the GI50 in data set [1] is 263 nM; in data set [2] it was 389 nM; in data set [3], 1120 nM; in data set [4] it was 263 nM; in the data set with SN12C it was 355 nM; with MCF7, 209 nM. The GI50 in data set [5] was 389 nM; in data set [6], 417 nM. Also, the Activity in data set [7] is 50%.

With `COc1cc2c(=O)n(CCCN3CCOCC3)c3c(c2cc1OC(C)=O)C(=O)c1cc2c(cc1-3)OCO2`, the GI50 is 18 nM in data set [1]; 18 nM in [2]; 138 nM in data set [3]; less than 10 nM in [4]; less than 10 nM in the data set on SN12C; less than 10 nM in the data set with MCF7. Besides, the values for the concentration for 50% growth inhibition (GI50) in data set [5] and in [6] were 29 nM and less than 10 nM, respectively. Moreover, the Activity in data set [7] was 50%.

On to `COc1cc2c3c(n(CCCN4CCOCC4)c(=O)c2cc1OC(C)=O)-c1cc2c(cc1C3=O)OCO2`, for which the Drug metabolism result in the data set with Plasma [8] is “metabolite_detected”. For the same molecule, the GI50 is less than 10 nM in [1]; less than 10 nM in data set [2]; 269 nM in data set [3]; less than 10 nM in [4]; less than 10 nM in the data set with SN12C; less than 10 nM with MCF7. In addition, the GI50 in data set [5] and in data set [6] was less than 10 nM each time. In addition, in [9], the half-life at 5 µM was 54 s. In addition, in [10], the result was inactive.

In the case of `COc1cc2c(=O)n(CCCN3CCOCC3)c3c(c2cc1OC(=O)c1cccnc1)C(=O)c1cc2c(cc1-3)OCO2`, the GI50 in data set [1] was 22 nM; in data set [2], 12 nM; in data set [3] it was 295 nM; in [4], less than 10 nM; in the data set with SN12C, less than 10 nM; in the data set with MCF7, less than 10 nM. Further, the concentration for 50% growth inhibition (GI50) was 30 nM in [5] and 13 nM in data set [6]. The Activity in [7] is 75%.

Take `COc1cc2c3c(n(CCCN4CCOCC4)c(=O)c2cc1O)-c1cc2c(cc1C3=O)OCO2`: the Drug uptake entry (in the data set on Plasma [11]; in data set [12]) was “Active” each time. Moreover, the 50% growth inhibitory concentration (GI50) in data set [1] was less than 10 nM; in data set [2] it was 10 nM; in data set [3], 30 nM; in [4], less than 10 nM; in the data set on SN12C, less than 10 nM; in the data set on MCF7, less than 10 nM. Moreover, the GI50 in [5] is 20 nM; in data set [6] it was less than 10 nM. Also, the Activity in [10] stood at 75%.

As for `COc1cc2c(=O)n(CCCN3CCOCC3)c3c(c2cc1OC(=O)c1ccccc1)C(=O)c1cc2c(cc1-3)OCO2`, the GI50 in [1] was determined as 96 nM; in [2] it was 79 nM; in data set [3], 4570 nM; in data set [4], 37 nM; in the data set with SN12C, 54 nM; in the data set on MCF7, 33 nM. Besides, the values for the GI50 in data set [5] and in [6] were 850 nM and 51 nM, respectively. The Activity in data set [7] stood at 20%.

Regarding `COC(=O)CCC(=O)Oc1cc2c3c(n(CCCN4CCOCC4)c(=O)c2cc1OC)-c1cc2c(cc1C3=O)OCO2`, the GI50 in data set [1] is less than 10 nM; in data set [2], less than 10 nM; in data set [3], 66 nM; in data set [4] it was less than 10 nM; in the data set on SN12C, less than 10 nM; in the data set on MCF7, less than 10 nM. Moreover, the figures for the GI50 in [5] and in [6] were 14 nM and less than 10 nM, respectively. The Activity in [10] came out at 20%.

As to `COc1cc2c3c(n(CCCN4CCOCC4)c(=O)c2cc1OC(=O)c1ccccc1)-c1cc2c(cc1C3=O)OCO2`, the GI50 in data set [1] is 59 nM; in data set [2], 2140 nM; in data set [3], 30900 nM; in [4], 135 nM; in the data set with SN12C it was 195 nM; in the data set with MCF7 it was 15 nM. For the same molecule, the concentration for 50% growth inhibition (GI50) in [5] was determined as 5890 nM; in data set [6] it was 724 nM. Besides, in [10], the Activity came out at 20%.

In the case of `COC(=O)CCC(=O)Oc1cc2c(=O)n(CCCN3CCOCC3)c3c(c2cc1OC)C(=O)c1cc2c(cc1-3)OCO2`, the GI50 is 18 nM in [1]; 16 nM in data set [2]; 37 nM in data set [3]; less than 10 nM in data set [4]; less than 10 nM in the data set with SN12C; less than 10 nM in the data set with MCF7. Also, the values for the concentration for 50% growth inhibition (GI50) in [5] and in data set [6] were 20 nM and 14 nM, respectively. The result in data set [10] was inactive.

`COc1cc2c(=O)n(CCCN3CCOCC3)c3c(c2cc1OC(=O)N(C)C)C(=O)c1cc2c(cc1-3)OCO2`: the GI50 in data set [1] was found to be 4470 nM; in data set [2] it was 1700 nM; in data set [3], 12000 nM; in data set [4], 1860 nM; with SN12C, 2400 nM; in the data set on MCF7, 22 nM. Further, the GI50 in data set [5] was 6070 nM; in data set [6] it was 1550 nM. Further, the Activity in data set [7] is 75%.

In the case of `COc1cc2c3c(n(CCCN4CCOCC4)c(=O)c2cc1OC(=O)c1cccnc1)-c1cc2c(cc1C3=O)OCO2`, the GI50 in data set [1] is less than 10 nM; in data set [2] it was less than 10 nM; in [3] it was 15 nM; in data set [4], less than 10 nM; with SN12C, less than 10 nM; with MCF7, less than 10 nM. Also, the 50% growth inhibitory concentration (GI50) in [5] and in data set [6] was less than 10 nM throughout. Besides, in data set [10], the Activity was 20%.

Turning to `COc1cc2c3c(n(CCCN4CCOCC4)c(=O)c2cc1OC)-c1cc2c(cc1C3=O)OCO2` [INDOTECAN], the GI50 was 30 nM in data set [1], 74100 nM in [3], 40 nM in data set [4] and 374 nM in the data set with MCF7. Moreover, in data set [10], the Activity is 100%.

Consider `COc1cc2c3c(n(CCCN4CCOCC4)c(=O)c2cc1OC(=O)N(C)C)-c1cc2c(cc1C3=O)OCO2`, for which the GI50 in data set [1] is 17 nM; in [2], 32 nM; in data set [3] it was 105 nM; in data set [4] it was 21 nM; with SN12C it was 25 nM; in the data set with MCF7, less than 10 nM. The results for the GI50 in [5] and in data set [6] were 26 nM and 32 nM, respectively. For the same molecule, the Activity in data set [10] amounted to 50%.

`COc1cc2c(=O)n(CCCN3CCOCC3)c3c(c2cc1O)C(=O)c1cc2c(cc1-3)OCO2`: the GI50 in data set [3] was 871 nM. Further, the Activity in [10] was found to be 50%.

By GI50 is commonly meant the concentration at which growth is held to half of that of the control. One may read the half-life as the time needed for the level to fall by half in the phase considered.
